{
  "source": "ChEMBL document CHEMBL1128543",
  "about": "“Computer-aided design and synthesis of 5-substituted tryptamines and their pharmacology at the 5-HT1D receptor: discovery of compounds with potential anti-migraine properties” (J Med Chem, 1995)",
  "key": {"[1]": {"organism": "Oryctolagus cuniculus", "test": "Binding affinity against 5-hydroxytryptamine 4 receptor using rabbit saphenous vein assay.", "type": "tissue-based"}, "[2]": {"biological_target": "D(2) dopamine receptor (Homo sapiens) (UniProt P14416)", "sequence (P14416 whole entry)": "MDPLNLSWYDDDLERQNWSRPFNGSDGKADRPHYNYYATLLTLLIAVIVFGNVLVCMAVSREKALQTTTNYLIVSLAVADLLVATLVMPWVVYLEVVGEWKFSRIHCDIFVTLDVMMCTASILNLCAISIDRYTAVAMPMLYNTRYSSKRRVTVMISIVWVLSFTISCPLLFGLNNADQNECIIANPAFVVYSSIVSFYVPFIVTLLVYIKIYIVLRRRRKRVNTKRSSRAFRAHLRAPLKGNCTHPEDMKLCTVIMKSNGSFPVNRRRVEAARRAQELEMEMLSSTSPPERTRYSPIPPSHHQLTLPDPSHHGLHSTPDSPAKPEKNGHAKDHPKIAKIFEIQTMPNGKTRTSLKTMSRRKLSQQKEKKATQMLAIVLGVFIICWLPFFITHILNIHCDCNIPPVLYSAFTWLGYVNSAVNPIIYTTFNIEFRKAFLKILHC", "test": "Binding affinity against Dopamine receptor D2 using rabbit saphenous vein assay.", "type": "tissue-based", "conditions": "Oryctolagus cuniculus, target entry is the homologue from another species"}, "[3]": {"biological_target": "T1, 5-hydroxytryptamine receptor 1A (Homo sapiens) (UniProt P08908)", "T1 sequence (whole entry)": "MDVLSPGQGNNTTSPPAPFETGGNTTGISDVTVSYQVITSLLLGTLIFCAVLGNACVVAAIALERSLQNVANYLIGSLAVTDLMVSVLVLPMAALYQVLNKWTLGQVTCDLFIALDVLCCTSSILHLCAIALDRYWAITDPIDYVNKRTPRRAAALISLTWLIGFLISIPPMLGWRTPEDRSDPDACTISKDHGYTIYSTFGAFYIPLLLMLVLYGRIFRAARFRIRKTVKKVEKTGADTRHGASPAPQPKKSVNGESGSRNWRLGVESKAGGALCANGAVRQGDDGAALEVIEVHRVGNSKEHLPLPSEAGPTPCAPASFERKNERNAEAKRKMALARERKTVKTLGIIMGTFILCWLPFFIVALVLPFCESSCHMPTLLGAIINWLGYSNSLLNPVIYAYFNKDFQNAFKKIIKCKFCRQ", "test": "Binding affinity against 5-hydroxytryptamine 1 receptor using rabbit jugular vein assay in the presence of endothelium", "conditions": "Oryctolagus cuniculus; target entry is the homologue from another species"}, "[4]": {"organism": "Oryctolagus cuniculus", "test": "Binding affinity against 5-hydroxytryptamine 1 receptor using rabbit saphenous vein assay.", "type": "tissue-based", "outline": "(§1)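 Male New Zealand White rabbit saphenous vein rings (4–5 mm) in Krebs–Henseleit at 37 °C, pH 7.4, gassed with 95% O₂:5% CO₂, under 2 g passive force. Tissues got 30 min pargyline (500 μM) and phenoxybenzamine (0.3 μM), then were washed and checked with 1 μM 5-HT. A cumulative 5-HT curve was followed 60 min later by a test agonist curve. Potency is p[A₅₀]; α is test max/5-HT max; n ≥ 3.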"}, "[5]": {"biological_target": "5-hydroxytryptamine receptor 1B (Homo sapiens, UniProt P28222)", "sequence (P28222 whole entry)": "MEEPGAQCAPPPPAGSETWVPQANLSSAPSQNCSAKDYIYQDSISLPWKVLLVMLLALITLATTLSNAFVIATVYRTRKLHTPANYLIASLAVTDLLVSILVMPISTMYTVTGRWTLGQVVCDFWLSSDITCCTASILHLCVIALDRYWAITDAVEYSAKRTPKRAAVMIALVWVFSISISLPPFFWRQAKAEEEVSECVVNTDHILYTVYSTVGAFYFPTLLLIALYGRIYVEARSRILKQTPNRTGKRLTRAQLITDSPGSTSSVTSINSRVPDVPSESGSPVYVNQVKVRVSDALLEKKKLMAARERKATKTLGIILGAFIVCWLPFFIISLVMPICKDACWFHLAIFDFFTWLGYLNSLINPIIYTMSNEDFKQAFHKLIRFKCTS", "test": "Binding affinity against 5-hydroxytryptamine 1D receptor beta using rabbit saphenous vein assay.", "type": "tissue-based", "outline": "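Saphenous vein rings (4–5 mm) from male New Zealand White rabbits, in Krebs–Henseleit buffer at 37 °C, pH 7.4, gassed 95% O2/5% CO2, 2 g passive force. Pretreated with pargyline (500 μM) and phenoxybenzamine (0.3 μM) for 30 min, then washed. A cumulative 5-HT curve was followed after 60 min by a curve to the test agonist. p[A50] and α relative to 5-HT maximum were derived; mean of n ≥ 3.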"}, "[6]": {"organism": "Oryctolagus cuniculus", "test": "Binding affinity against 5-hydroxytryptamine 1D receptor using rabbit saphenous vein assay.", "type": "tissue-based", "outline": "as §1"}, "[7]": {"biological_target": "T2, Adrenergic receptor alpha-2 (Rattus norvegicus, UniProt P22086+P19328+P22909)", "T2 sequence (P22086 whole entry)": "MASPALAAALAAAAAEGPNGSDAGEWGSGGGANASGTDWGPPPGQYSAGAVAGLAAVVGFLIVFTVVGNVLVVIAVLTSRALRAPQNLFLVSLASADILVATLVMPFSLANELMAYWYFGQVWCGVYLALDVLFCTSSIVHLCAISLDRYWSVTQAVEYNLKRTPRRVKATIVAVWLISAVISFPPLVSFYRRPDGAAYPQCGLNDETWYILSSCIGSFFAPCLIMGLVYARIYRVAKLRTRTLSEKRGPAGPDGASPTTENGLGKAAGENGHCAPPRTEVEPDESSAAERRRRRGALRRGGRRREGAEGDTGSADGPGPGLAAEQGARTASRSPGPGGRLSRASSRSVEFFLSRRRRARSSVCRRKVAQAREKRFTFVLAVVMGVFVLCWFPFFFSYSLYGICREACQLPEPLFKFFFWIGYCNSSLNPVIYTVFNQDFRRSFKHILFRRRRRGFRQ", "T2 sequence (P19328 whole entry)": "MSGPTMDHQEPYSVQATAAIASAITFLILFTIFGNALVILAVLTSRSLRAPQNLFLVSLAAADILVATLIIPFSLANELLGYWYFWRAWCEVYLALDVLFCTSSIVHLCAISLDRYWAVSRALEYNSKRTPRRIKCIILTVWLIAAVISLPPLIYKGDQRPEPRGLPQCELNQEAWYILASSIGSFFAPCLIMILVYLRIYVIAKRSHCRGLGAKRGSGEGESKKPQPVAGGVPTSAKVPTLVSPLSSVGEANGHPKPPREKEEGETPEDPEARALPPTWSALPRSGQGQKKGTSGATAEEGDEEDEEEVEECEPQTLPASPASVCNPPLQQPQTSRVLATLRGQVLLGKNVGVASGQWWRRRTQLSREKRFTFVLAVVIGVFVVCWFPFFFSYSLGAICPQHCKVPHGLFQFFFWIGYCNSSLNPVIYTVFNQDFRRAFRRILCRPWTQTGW", "T2 sequence (P22909 whole entry)": "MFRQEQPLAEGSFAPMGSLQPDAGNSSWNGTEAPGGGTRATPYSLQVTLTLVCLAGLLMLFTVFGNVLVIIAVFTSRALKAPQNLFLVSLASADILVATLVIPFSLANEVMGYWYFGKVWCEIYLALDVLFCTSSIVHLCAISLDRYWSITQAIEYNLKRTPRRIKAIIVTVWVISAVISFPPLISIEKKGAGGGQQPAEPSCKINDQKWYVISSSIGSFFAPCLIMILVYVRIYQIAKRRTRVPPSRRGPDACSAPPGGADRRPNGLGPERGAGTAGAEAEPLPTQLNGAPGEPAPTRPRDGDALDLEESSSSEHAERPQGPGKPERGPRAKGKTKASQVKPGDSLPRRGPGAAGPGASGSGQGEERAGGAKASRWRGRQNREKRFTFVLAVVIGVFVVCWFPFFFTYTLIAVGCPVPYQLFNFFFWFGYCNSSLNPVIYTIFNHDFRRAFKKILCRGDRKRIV", "test": "Binding affinity against Alpha-2 adrenergic receptor in rat cortex using [3H]-idazoxan as radioligand", "outline": "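Competition binding on rat cortex with [³H]idazoxan (7 nM, about K_D) against a wide test range run in duplicate. Incubation was 30 min at 27 °C in 50 mM Tris-HCl, 5 mM CaCl₂, 0.1% ascorbate and 10 mM pargyline. Assays were ended by rapid filtration and read by scintillation. Values are pK_i or pIC₅₀, mean of n ≥ 3.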"}, "[8]": {"biological_target": "Histamine H1 receptor (Homo sapiens) (UniProt P35367)", "sequence (P35367 whole entry)": "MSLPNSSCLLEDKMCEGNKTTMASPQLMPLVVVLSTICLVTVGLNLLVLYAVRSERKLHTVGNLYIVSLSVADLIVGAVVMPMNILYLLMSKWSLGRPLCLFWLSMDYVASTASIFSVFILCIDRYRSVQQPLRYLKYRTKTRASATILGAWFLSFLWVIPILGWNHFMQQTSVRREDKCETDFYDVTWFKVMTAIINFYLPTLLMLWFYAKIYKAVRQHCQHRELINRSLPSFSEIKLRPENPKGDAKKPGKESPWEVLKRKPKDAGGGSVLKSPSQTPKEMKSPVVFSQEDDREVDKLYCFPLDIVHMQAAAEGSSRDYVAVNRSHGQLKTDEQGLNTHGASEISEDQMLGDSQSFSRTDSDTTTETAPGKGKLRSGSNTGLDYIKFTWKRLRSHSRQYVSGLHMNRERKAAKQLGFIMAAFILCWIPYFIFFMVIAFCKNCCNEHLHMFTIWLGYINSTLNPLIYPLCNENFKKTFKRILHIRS", "test": "Binding affinity against H1 receptor using rabbit saphenous vein assay.", "type": "tissue-based", "conditions": "Oryctolagus cuniculus, target entry is the homologue from another species"}, "[9]": {"organism": "Oryctolagus cuniculus", "test": "(§2) Intrinsic activity against 5-hydroxytryptamine 1 receptor using rabbit saphenous vein assay.", "type": "tissue-based", "outline": "as §1"}, "[10]": {"biological_target": "5-hydroxytryptamine receptor 1D (Homo sapiens) (UniProt P28221)", "sequence (P28221 whole entry)": "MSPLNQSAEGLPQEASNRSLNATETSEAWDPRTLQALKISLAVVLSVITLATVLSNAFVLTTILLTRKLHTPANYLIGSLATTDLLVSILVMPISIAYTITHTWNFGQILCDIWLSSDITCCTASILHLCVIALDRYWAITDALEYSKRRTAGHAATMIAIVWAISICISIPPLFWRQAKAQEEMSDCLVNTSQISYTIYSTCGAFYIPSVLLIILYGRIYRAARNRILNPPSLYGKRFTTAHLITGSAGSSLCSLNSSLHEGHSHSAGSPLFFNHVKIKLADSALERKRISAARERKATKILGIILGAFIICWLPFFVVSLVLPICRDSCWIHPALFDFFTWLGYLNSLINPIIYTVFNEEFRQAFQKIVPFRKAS", "test": "as §2", "type": "tissue-based", "conditions": "Oryctolagus cuniculus, target entry is the homologue from another species", "outline": "as §1"}},
  "data": [
    {"smiles": "CN(C)CCc1c[nH]c2ccc(C[C@H]3COC(=O)N3)cc12", "note": "[ZOLMITRIPTAN]", "values": [
      {"measurement": "p[A50]", "setting": "[1]", "value": 5.3},
      {"measurement": "p[A50]", "setting": "[2]", "value": "< 4"},
      {"measurement": "p[A50]", "setting": "[3]", "value": 6.45},
      {"measurement": "p[A50]", "setting": "[4]", "value": 6.8},
      {"measurement": "Kd", "setting": "[5]", "value": 1.5, "unit": "nM"},
      {"measurement": "p[A50]", "setting": "[6]", "value": "< 4.5"},
      {"measurement": "Kd", "setting": "[7]", "value": 7, "unit": "nM"},
      {"measurement": "p[A50]", "setting": "[8]", "value": 5.5},
      {"measurement": "Intrinsic activity", "setting": "[9]", "value": 0.77},
      {"measurement": "p[A50]", "setting": "[10]", "value": 8.7}
    ]}
  ]
}
